According to ChEMBL document CHEMBL1268957, “Indapamide-like benzenesulfonamides as inhibitors of carbonic anhydrases I, II, VII, and XIII” (Bioorg Med Chem, 2010):
pKd: −log10 of the molar value.

Key:
Carbonic anhydrase 13 [1] = biological target: T1, Carbonic anhydrase 13 (Homo sapiens, UniProt Q8N1Q1); assay: Binding affinity to human recombinant carbonic anhydrase 13 by isothermal titration calorimetry assay
Carbonic anhydrase 13 [2] = biological target: T1, Carbonic anhydrase 13; assay: Binding affinity to human recombinant carbonic anhydrase 13 by thermal shift assay
Carbonic anhydrase 7 [3] = biological target: T2, Carbonic anhydrase 7 (Homo sapiens, UniProt P43166); assay: Binding affinity to human recombinant carbonic anhydrase 7 by thermal shift assay
Carbonic anhydrase 1 [4] = biological target: T3, Carbonic anhydrase 1 (Homo sapiens, UniProt P00915); assay: Binding affinity to human recombinant carbonic anhydrase 1 by thermal shift assay
Carbonic anhydrase 7 [5] = biological target: T2, Carbonic anhydrase 7; assay: Binding affinity to human recombinant carbonic anhydrase 7 by isothermal titration calorimetry assay
Carbonic anhydrase 1 [6] = biological target: T3, Carbonic anhydrase 1; assay: Binding affinity to human recombinant carbonic anhydrase 1 by isothermal titration calorimetry assay
Procedure, shortened: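 Isothermal titration calorimetry of ligand binding to recombinant hCA at 37 °C in phosphate buffer with 50 mM NaCl, pH 7.0, final DMSO 0.5–2%. Heats of injection integrated against molar ratio to give the dissociation constant.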

Carbonic anhydrase 2 [7] = biological target: T4, Carbonic anhydrase 2 (Homo sapiens, UniProt P00918); assay: Binding affinity to human recombinant carbonic anhydrase 2 by thermal shift assay
Carbonic anhydrase 2 [8] = biological target: T4, Carbonic anhydrase 2; assay: Binding affinity to human recombinant carbonic anhydrase 2 by isothermal titration calorimetry assay

T3 sequence (P00915 whole entry): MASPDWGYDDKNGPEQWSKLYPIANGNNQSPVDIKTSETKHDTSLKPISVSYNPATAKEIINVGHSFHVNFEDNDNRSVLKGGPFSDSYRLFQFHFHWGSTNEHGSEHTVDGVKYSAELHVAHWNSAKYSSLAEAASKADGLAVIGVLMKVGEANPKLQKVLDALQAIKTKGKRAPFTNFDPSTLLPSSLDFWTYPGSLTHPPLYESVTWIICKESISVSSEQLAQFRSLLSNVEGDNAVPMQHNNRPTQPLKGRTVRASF
T2 sequence (P43166 whole entry): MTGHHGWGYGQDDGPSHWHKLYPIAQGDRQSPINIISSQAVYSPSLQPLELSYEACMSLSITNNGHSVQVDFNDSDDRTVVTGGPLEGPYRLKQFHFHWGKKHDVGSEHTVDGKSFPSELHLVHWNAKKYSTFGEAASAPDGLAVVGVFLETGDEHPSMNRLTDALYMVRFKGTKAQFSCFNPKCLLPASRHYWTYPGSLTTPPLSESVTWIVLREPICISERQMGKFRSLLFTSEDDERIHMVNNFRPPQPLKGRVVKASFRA
T1 sequence (Q8N1Q1 whole entry): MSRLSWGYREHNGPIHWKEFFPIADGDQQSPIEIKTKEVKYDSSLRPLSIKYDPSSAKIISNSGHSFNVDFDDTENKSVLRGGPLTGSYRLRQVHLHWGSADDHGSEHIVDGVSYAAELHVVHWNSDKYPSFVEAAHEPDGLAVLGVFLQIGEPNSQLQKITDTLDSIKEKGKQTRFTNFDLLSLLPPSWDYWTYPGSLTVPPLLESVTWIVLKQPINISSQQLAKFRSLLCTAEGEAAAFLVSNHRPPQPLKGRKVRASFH

| pKd (Carbonic anhydrase 13 [1]) | pKd (Carbonic anhydrase 13 [2]) | pKd (Carbonic anhydrase 7 [3]) | pKd (Carbonic anhydrase 1 [4]) | pKd (Carbonic anhydrase 7 [5]) | pKd (Carbonic anhydrase 1 [6]) | pKd (Carbonic anhydrase 2 [7]) | pKd (Carbonic anhydrase 2 [8]) | SMILES |
| --- | --- | --- | --- | --- | --- | --- | --- | --- |
| 6.52 | 7.00 | 7.00 | 5.51 | 5.96 | 5.66 | 7.70 | – | NS(=O)(=O)c1cc(C(=O)CSc2nc3cc4c(cc3[nH]2)OCCO4)ccc1Cl |
| – | – | – | – | – | – | 6.40 | – | CC(C)Cc1nc2ccccc2n1CC(=O)c1ccc(Cl)c(S(N)(=O)=O)c1 |
| – | 6.52 | – | – | – | – | – | – | NS(=O)(=O)c1cc(C(=O)Cn2c(CO)nc3ccccc32)ccc1Cl |
| – | 6.15 | – | – | – | – | – | – | NS(=O)(=O)c1cc(C(=O)Cn2cnc3ccccc32)ccc1Cl |
| – | 7.00 | 7.00 | 5.89 | – | – | – | – | NS(=O)(=O)c1cc(C(=O)CSc2nc3c(cnc4ccccc43)[nH]2)ccc1Cl |
| 6.70 | 7.00 | 7.00 | 5.89 | – | 5.85 | – | – | NS(=O)(=O)c1cc(C(=O)CSc2nc3ccc(Br)cc3[nH]2)ccc1Cl |
| – | 4.90 | 5.00 | 4.40 | – | – | 5.38 | – | NS(=O)(=O)c1cc(C(=O)Cn2c(CN3CCOCC3)nc3ccccc32)ccc1Cl |
| 7.00 | 6.70 | 7.52 | 6.00 | 7.00 | 5.89 | 7.00 | 7.00 | NS(=O)(=O)c1cc(C(=O)CSc2nc3ccccc3[nH]2)ccc1Cl |
